ChEMBL document CHEMBL4339228, “Identification of Isoform 2 Acid-Sensing Ion Channel Inhibitors as Tool Compounds for Target Validation Studies in CNS” (ACS Med Chem Lett, 2019)
pIC50: −log10 of the molar value. In brackets after ≈: the same amount, converted by molar mass.

Tests used:
[1] = target: T1, Acid-sensing ion channel 1 (Mus musculus, UniProt Q6NXK8); test: Inhibition of pH 6.6-stimulated mouse ASIC1a homomer expressed in CHOK1 cells assessed as reduction in channel activation by VSD fluorescence assay; type: cell-based
T1 sequence (Q6NXK8 whole entry): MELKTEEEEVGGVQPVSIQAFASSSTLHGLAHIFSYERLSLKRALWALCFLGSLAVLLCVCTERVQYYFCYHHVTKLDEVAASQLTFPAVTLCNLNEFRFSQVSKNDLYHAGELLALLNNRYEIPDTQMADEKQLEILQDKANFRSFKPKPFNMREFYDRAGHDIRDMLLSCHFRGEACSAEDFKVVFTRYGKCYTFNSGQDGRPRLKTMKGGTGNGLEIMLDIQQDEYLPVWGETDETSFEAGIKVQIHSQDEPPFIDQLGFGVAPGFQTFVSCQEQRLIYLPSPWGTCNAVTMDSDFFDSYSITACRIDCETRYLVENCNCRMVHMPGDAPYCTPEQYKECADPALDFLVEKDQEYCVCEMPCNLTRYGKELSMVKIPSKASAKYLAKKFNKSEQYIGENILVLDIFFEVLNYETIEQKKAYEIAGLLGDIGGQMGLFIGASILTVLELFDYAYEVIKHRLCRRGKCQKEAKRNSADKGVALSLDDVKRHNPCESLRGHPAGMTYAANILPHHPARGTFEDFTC

[2] = target: T2, Acid-sensing ion channel 2 (Mus musculus, UniProt Q925H0); test: Inhibition of pH 5.5-stimulated mouse ASIC2a homomer expressed in CHOK1 cells assessed as reduction in channel activation by VSD fluorescence assay; type: cell-based
T2 sequence (Q925H0 whole entry): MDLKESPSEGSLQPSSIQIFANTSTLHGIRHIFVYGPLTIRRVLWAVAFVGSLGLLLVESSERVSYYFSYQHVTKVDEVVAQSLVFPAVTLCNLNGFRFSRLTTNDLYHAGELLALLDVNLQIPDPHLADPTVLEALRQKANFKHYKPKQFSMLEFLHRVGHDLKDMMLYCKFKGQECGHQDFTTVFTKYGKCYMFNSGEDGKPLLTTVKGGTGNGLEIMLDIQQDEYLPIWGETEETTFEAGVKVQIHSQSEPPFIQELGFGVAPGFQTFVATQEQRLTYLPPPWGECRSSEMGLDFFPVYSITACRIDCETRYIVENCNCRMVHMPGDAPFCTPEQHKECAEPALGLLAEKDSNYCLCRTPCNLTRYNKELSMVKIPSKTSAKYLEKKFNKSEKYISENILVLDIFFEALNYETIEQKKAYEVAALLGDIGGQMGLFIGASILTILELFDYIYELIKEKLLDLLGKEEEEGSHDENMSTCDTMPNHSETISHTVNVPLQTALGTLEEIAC

[3] = target: T3, Acid-sensing ion channel 1/2 (Mus musculus, UniProt Q6NXK8+Q925H0); test: Inhibition of pH 6.25-stimulated mouse ASIC1a/2a […] expressed in CHOK1 cells assessed as reduction in channel activation by VSD fluorescence assay; type: cell-based
T3 sequence (Q6NXK8 whole entry): T1 sequence (Q6NXK8 whole entry)
T3 sequence (Q925H0 whole entry): T2 sequence (Q925H0 whole entry)

[4] = Kinetic solubility of the compound at pH 7.4; type: physicochemical; conditions: buffer, read-out: Kinetic_solubility
albumin = albumin (Homo sapiens, UniProt P02768); test: Binding affinity to human serum albumin by NMR-based analysis; type: ADME; conditions: read-out: PPB (converted)
[5] = target: Voltage-gated inwardly rectifying potassium channel KCNH2 (Homo sapiens, UniProt Q12809); test: Inhibition of human ERG incubated for 4 hrs by fluorescence polarization assay
Method in brief: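 Human ERG inhibition measured at concentrations up to 30 μM.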

Cytochrome P450 1A2 = target: T4, Cytochrome P450 1A2 (Homo sapiens, UniProt P05177); test: Inhibition of CYP1A2 (unknown origin) using pro-luciferin substrates in presence of NADPH by firefly luciferase reporter gene based P450-Glo assay; type: ADME
T4 sequence (P05177 whole entry): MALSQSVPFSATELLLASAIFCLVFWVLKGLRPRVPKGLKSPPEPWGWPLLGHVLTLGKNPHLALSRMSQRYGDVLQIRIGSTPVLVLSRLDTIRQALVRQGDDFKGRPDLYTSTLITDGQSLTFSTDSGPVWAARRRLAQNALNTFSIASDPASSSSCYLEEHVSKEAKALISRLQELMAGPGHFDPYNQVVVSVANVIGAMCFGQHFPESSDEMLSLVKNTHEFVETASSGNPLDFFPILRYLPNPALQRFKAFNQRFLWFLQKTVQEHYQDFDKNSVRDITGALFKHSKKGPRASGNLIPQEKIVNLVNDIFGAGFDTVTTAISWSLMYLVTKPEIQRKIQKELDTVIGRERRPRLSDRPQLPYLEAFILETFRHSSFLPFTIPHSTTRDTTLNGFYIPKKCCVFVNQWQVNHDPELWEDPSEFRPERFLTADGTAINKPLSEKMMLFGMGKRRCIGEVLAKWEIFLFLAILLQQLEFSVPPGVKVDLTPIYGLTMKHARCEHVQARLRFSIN

[6] = Clearance in NMRI mouse at 1 mg/kg, iv by LC-MS/MS analysis; type: ADME, organism-based; conditions: in vivo
[7] = Volume of distribution in NMRI mouse at 1 mg/kg, iv by LC-MS/MS analysis; type: ADME, organism-based; conditions: in vivo
[8] = Cmax in NMRI mouse at 3 mg/kg, po by LC-MS/MS analysis; type: ADME, organism-based; parameters: dose 3 mg/kg, route oral; conditions: in vivo
[9] = Oral bioavailability in NMRI mouse at 3 mg/kg by LC-MS/MS analysis; type: ADME, organism-based; conditions: in vivo
[10] = Ratio of drug level in brain to plasma of NMRI mouse at 1 mg/kg, iv measured after 2 to 8 hrs post dose; type: ADME, organism-based; conditions: read-out: BPR

albumin, sequence (P02768 whole entry): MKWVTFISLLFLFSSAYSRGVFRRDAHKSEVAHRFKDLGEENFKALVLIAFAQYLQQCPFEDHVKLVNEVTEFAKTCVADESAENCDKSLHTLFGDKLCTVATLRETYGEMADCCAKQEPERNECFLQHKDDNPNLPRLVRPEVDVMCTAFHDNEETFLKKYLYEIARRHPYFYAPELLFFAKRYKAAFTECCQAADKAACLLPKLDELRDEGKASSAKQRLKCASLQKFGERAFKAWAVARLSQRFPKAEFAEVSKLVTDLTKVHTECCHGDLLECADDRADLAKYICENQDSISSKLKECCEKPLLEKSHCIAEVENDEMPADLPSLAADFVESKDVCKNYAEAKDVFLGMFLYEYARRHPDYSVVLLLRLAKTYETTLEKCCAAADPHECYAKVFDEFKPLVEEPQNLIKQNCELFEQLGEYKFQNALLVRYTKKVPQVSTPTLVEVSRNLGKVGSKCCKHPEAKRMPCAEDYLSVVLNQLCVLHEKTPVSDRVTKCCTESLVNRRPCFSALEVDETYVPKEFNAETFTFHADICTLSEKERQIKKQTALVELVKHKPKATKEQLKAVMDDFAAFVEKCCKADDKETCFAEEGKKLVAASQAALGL
Voltage-gated inwardly rectifying potassium channel KCNH2, sequence (Q12809 whole entry): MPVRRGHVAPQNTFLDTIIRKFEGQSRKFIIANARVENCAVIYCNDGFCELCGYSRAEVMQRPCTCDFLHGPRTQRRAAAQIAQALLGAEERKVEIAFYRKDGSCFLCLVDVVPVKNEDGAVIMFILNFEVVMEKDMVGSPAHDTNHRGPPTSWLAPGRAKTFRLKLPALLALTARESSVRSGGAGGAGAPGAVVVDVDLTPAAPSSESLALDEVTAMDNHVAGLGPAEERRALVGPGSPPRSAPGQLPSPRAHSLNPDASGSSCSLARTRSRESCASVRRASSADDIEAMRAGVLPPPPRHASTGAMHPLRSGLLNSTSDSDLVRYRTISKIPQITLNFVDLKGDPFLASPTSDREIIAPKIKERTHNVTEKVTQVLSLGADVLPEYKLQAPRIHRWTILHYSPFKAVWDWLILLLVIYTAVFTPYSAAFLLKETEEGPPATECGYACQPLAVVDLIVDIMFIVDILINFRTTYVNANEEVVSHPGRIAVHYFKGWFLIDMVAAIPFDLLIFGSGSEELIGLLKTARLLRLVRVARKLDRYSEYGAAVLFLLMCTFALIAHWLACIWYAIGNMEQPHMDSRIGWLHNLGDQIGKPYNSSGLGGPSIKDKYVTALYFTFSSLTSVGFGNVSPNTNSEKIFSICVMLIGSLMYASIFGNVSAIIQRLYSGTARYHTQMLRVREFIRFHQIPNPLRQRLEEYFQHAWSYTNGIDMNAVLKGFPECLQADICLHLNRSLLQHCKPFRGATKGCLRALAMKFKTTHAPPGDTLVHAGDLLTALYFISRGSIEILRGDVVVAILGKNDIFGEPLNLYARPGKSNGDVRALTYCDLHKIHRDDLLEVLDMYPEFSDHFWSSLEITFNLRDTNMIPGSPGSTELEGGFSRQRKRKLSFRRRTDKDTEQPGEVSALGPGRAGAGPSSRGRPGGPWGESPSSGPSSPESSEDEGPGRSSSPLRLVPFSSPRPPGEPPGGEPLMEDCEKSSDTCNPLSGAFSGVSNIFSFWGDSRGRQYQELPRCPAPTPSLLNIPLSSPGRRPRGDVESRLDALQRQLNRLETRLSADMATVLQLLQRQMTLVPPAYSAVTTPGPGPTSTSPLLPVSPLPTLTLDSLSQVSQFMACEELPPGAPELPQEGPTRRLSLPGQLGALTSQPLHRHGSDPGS

Cc1nn(-c2ccc3c(c2)NCC3)c(C)c1-c1ccc(F)cc1
pIC50 [1]: < 4.52
pIC50 [2]: < 4.52
IC50 [3]: > 30 µM

Cc1nn(-c2ccc(C#N)cc2)c(C)c1-c1ccc(F)cc1
pIC50 [1]: < 4.52
pIC50 [2]: < 4.52
IC50 [3]: > 30 µM

Cc1nn(-c2ncnc3c2CNC3)c(C)c1-c1ccc(F)cc1
pIC50 [1]: < 4.52
pIC50 [2]: 4.77
IC50 [3]: > 30 µM
solubility kinetic [4]: 32 µg/mL (≈ 103 µM)
fraction unbound (albumin): 0.06
pIC50 [5]: < 4.52
pIC50 (Cytochrome P450 1A2): 6.10
clearance [6]: 34 mL/min/kg
Vd [7]: 1.4 L/kg
Cmax [8]: 2600 nM
bioavailability [9]: 100%
Kp [10]: 1.3

Cc1nn(-c2ccc(CN)cn2)c(C)c1-c1ccc(F)cc1
pIC50 [1]: < 4.52
pIC50 [2]: 5.21
IC50 [3]: 8.5 µM

Cc1ccc(-c2c(C)nn(-c3ccc(CN)cc3)c2C)cc1F
pIC50 [1]: < 4.52
pIC50 [2]: < 4.52
IC50 [3]: > 30 µM

Cc1nn(-c2ccc(CCN)cc2)c(C)c1-c1ccc(F)cc1
pIC50 [1]: < 4.52
pIC50 [2]: 4.93
IC50 [3]: > 30 µM

Cc1nn(-c2ccc(CN)cc2)c(C)c1-c1ccc(Cl)cc1
pIC50 [1]: < 4.52
pIC50 [2]: < 4.52
IC50 [3]: > 30 µM

Cc1nn(-c2ccc(C(C)N)cc2)c(C)c1-c1ccc(F)cc1 (configuration not stated)
pIC50 [1]: < 4.52
pIC50 [2]: 5.06
IC50 [3]: > 30 µM

Cc1nn(-c2ccc3c(c2)NCC3)c(C)c1-c1cccc(F)c1
pIC50 [1]: < 4.52
pIC50 [2]: < 4.52
IC50 [3]: > 30 µM

Cc1nn(-c2ncnc3c2CNC3)c(C)c1-c1cccc(F)c1
pIC50 [1]: < 4.52
pIC50 [2]: < 4.52
IC50 [3]: > 30 µM

Cc1nn(-c2ccc(CN)cc2)c(C)c1-c1ccc(C(F)(F)F)cc1
pIC50 [1]: < 4.52
pIC50 [2]: < 4.52
IC50 [3]: > 30 µM

Cc1nn(-c2ccc(CN)cc2)c(C)c1-c1ccc(CN)cc1
pIC50 [1]: < 4.52
pIC50 [2]: < 4.52
IC50 [3]: > 30 µM

Cc1nn(-c2ccc(CN)nc2)c(C)c1-c1ccc(F)cc1
pIC50 [1]: < 4.52
pIC50 [2]: < 4.52
IC50 [3]: > 30 µM

Cc1nn(-c2ccc(CN)cc2)c(C)c1-c1ccc(F)cc1
pIC50 [1]: < 4.52
pIC50 [2]: 4.72
IC50 [3]: 10.9 µM
solubility kinetic [4]: 73 µg/mL (≈ 247 µM)
fraction unbound (albumin): 0.07
pIC50 [5]: < 4.52
pIC50 (Cytochrome P450 1A2): 6.40
clearance [6]: 224 mL/min/kg
Vd [7]: 50.9 L/kg
Cmax [8]: 90 nM
bioavailability [9]: 60%
Kp [10]: 61

Cc1nn(Cc2ccc(CN)cc2)c(C)c1-c1ccc(F)cc1
pIC50 [1]: < 4.52
pIC50 [2]: 4.77
IC50 [3]: > 30 µM

Cc1nn(-c2ncnc3c2CN(C)C3)c(C)c1-c1cccc(F)c1
pIC50 [1]: < 4.52
pIC50 [2]: < 4.52
IC50 [3]: > 30 µM

Cc1nn(-c2ccc3c(c2)CNC3)c(C)c1-c1cccc(F)c1
pIC50 [1]: < 4.52
pIC50 [2]: 5.00
IC50 [3]: 11.3 µM

COc1ccc(-c2c(C)nn(-c3ccc(CN)cc3)c2C)cc1
pIC50 [1]: < 4.52
pIC50 [2]: 4.79
IC50 [3]: > 30 µM

Cc1nn(-c2cccc(CN)c2)c(C)c1-c1ccc(F)cc1
pIC50 [1]: < 4.52
pIC50 [2]: 4.81
IC50 [3]: > 30 µM

Cc1nn(-c2ccc3c(c2)CNC3)c(C)c1-c1ccc(F)cc1
pIC50 [1]: < 4.52
pIC50 [2]: 5.09
IC50 [3]: > 30 µM
solubility kinetic [4]: 56 µg/mL (≈ 182 µM)
fraction unbound (albumin): 0.05
pIC50 [5]: < 4.52
pIC50 (Cytochrome P450 1A2): 6.70

Cc1ccc(-c2c(C)nn(-c3ccc(CN)cc3)c2C)cc1
pIC50 [1]: < 4.52
pIC50 [2]: 5.06
IC50 [3]: > 30 µM

Cc1ccc(-c2c(C)nn(-c3ccc(CN)cc3)c2C)cn1
pIC50 [1]: < 4.52
pIC50 [2]: < 4.52
IC50 [3]: > 30 µM

Cc1nn(-c2ccc(CN)cc2)c(C)c1-c1cccc(F)c1
pIC50 [1]: < 4.52
pIC50 [2]: 5.37
IC50 [3]: > 30 µM

NCc1ccc(-n2cc(-c3ccc(F)cc3)cn2)cc1
pIC50 [1]: < 4.52
pIC50 [2]: < 4.52
IC50 [3]: > 30 µM

N=C(N)c1ccc(/N=N/Nc2ccc(C(=N)N)cc2)cc1 [DIMINAZENE]
pIC50 [1]: 4.24
pIC50 [2]: 3.77
IC50 [3]: 45.2 µM
